Dynein transport = blocks dynein driven cargo transport along microtubules; 3617.4 mouse cells, GR-EGFP nuclear translocation imaging; test concentration mostly 20 µM; stimulated with dexamethasone, 1 µM; hits give low values; z-score, hits read low; hit rate 0.47% among 220,000; AID 1381;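 active = plate z-score of nuclear minus cytoplasmic receptor signal below a set negative limit, without overly bright fluorescence or cell loss, cut at about -3.5 in these data, passing the limit was not always enough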;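 also: z-score of nuclear minus cytoplasmic ring GR-EGFP intensity difference per well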
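Also added: dexamethasone, 1.0 µM final. Medium: tet-free, stripped-serum medium. Detection: fixed, Hoechst-stained cells imaged at 10x for EGFP. Read-out: nuclear-to-cytoplasmic GR-EGFP distribution per well. Times: induction 48 h, compound 1 h, agonist 30 min.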
MT stabilize HCS = microtubule stabilization, imaging screen | HeLa tubulin immunostaining HCS, 24 h; share of cells brighter than vehicle mean+2SD | % tubulin-high responders, % at 10 µM | hit rate 0.83% among 200,000;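 active = plate Z-score above 3 for both tubulin-high and condensed-nucleus cell shares, with cell loss under 80%, at 10 µM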;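 also: anti alpha tubulin signal scored within the nucleus-defined area of each cell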
HSV replic up = HSV replication enhancement. maximum fold increase. HSV replication augmentation in cells, fold increase. AID 1956. hit rate 0.005% among 220,000; in the data active = maximum fold increase above about 1.5; tested in PC3 cells
b-catenin transl = alters nuclear translocation of beta-catenin in HeLa cells; nuclear translocation activity, % at 5 µM; AID 1665; immunofluorescence imaging; hit rate 0.3% among 190,000;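 active = nuclear translocation activity above 50% at 5 µM, with a well cell count of 50 or more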;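 also: per-cell ratio of nuclear to cytoplasmic median beta-catenin stain intensity; plate controls were DMSO negative control for no effect and GSK-3 inhibitor IX positive control for full effect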
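Test system: human HeLa cells, endogenous beta-catenin. Times: 24 h compound exposure, 37°C. Measured by: beta-catenin immunofluorescence imaging with DAPI.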
Lmaj promast = reduces viability of Leishmania major promastigotes. resazurin fluorescence viability. inhibition, % at 10 µM. hit rate 9% among 200,000. AID 1063; in the data active = inhibition above about 50%;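 also: promastigotes grown with compound for 44 hours at 28 °C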
Numbers without * were called inactive; i = inactive; . = not tested or not shown. An excerpt weighted towards active compounds, which were near 8.9% of everything screened.

SMILES | Dynein transport | MT stabilize HCS | HSV replic up | b-catenin transl | Lmaj promast
CCN(CC)S(=O)(=O)c1cc(NS(=O)(=O)c2ccc(Cl)c(C(=O)O)c2)ccc1C | 2.1 | . | i | -1 | .
COc1ccc(NS(=O)(=O)c2cccc(NC(=O)COc3ccc(OC)cc3)c2)cc1 | -1.4 | . | i | 0 | .
Cc1ccc(-c2nnc3n2N=C(c2ccc(Br)cc2)CS3)cc1 | 0.57 | 4 | i | 0 | 0
CCOC(=O)c1c(C)oc2c1c(C=NCCC(=O)O)c(O)c1ccccc12 | -0.24 | 2 | i | -4 | -4
OCCNc1nc(-c2ccccc2)nc2c1oc1ccccc12 | 0.012 | . | i | -1 | .
Clc1cccc(OCCN2CCN(CCOc3cccc(Cl)c3)CC2)c1 | 3.4 | 4 | i | 2 | 99*
Cc1ccccc1OCC(O)CN1CCCCC1 (stereo unspecified) | -0.41 | 2 | i | -1 | 13
Fc1ccccc1Nc1nc(-c2ccncc2)nc2ccccc12 | -0.15 | 5 | i | -2 | 96*
CC1(C)C2CC=C(/C=N/NC(=O)C(N)=O)C1C2 (stereo unspecified) | 1.7 | . | i | -1 | .
COc1ccc(F)cc1S(=O)(=O)N1CCN(Cc2ccc3c(c2)OCO3)CC1 | 1.1 | 3 | i | 1 | 12
Clc1cccc(-c2nc(NCCCN3CCOCC3)c3ccccc3n2)c1 | 0.27 | 2 | i | 6 | 80*
CC1CC(OCC(O)CN2CCOCC2)CC(C)(C)C1 (stereo unspecified) | -0.2 | 5 | i | -2 | 77*
CCn1c(N2CCN(S(=O)(=O)c3ccc(F)cc3)CC2)nc2ccccc21 | 1.2 | 2 | i | 0 | 41
COCCNCCCOc1ccc(Cl)cc1Br | -0.82 | 3 | i | 0 | 65*
CC(Nc1nc(-c2ccc(Cl)cc2)cs1)c1nc2cc(Cl)c(N3CCCCC3)cc2n1CCOCCO (stereo unspecified) | . | . | i | . | .
CC1CC(C)CN(CCOc2ccccc2-c2ccccc2)C1 (stereo unspecified) | -0.28 | 4 | i | -1 | 32
CCOc1ccccc1N1CCN(S(=O)(=O)c2cccs2)CC1 | 0.32 | 3 | i | -1 | 13
CN1C(=O)C(/C(N)=N/NC(=O)c2ccccc2)C2CC1(C)Oc1ccccc12 (stereo unspecified) | 0.44 | 4 | i | -2 | -10
COc1ccc(/C(N)=N/OC(=O)c2cccc([N+](=O)[O-])c2)cc1 | 0.42 | 3 | i | . | 0
COc1cccc(C(C(=O)NC(C)(C)C)N(C(=O)CCC(=O)Nc2cc(C)on2)C(C)(C)C)c1OC (stereo unspecified) | 0.25 | 2 | i | -2 | 0
Fc1cccc(NC(=S)NCCN2CCOCC2)c1 | 1.3 | 4 | i | 1 | 67*
CCOC(=O)/C(C#N)=C1/C=C(C)NC(c2ccccc2O)=N1 | 0.36 | 8 | i | -1 | -4
CCOc1ccc(NC(=O)c2ccco2)c([N+](=O)[O-])c1 | 0.18 | 12* | i | 7 | -6
CCCCNC(=O)N1CCN(C/C=C/c2ccccc2)CC1 | 0.06 | 4 | i | 0 | 53*
O=C(O)C(Cc1c[nH]c2ccccc12)N1C(=O)c2ccccc2C1=O (stereo unspecified) | 2.1 | . | i | 1 | .
SMILES | Dynein transport | MT stabilize HCS | HSV replic up | b-catenin transl | Lmaj promast
O=C(NNC(=O)C1CCN(Cc2cccc(F)c2)CC1)c1cccc(Cl)c1 | -0.63 | 4 | i | -2 | 64*
N#CCCN(Cc1ccccc1)C(=S)Nc1ccccc1 | -0.0089 | 3 | i | . | 52*
CC1CCCCC1NC(=O)CN(C)S(=O)(=O)c1cccc2nsnc12 (stereo unspecified) | 1 | 5 | i | -1 | 0
Cc1cc(C(F)F)nn1CC(=O)NC1C(=O)N2C(C(=O)O)=C(CSc3nnnn3C)CSC12 (stereo unspecified) | 0.5 | 4 | i | 0 | -3
Cc1cccn2c(=O)c3cc(C(=O)N4CCCc5ccccc54)n(C)c3nc12 | 0.25 | 3 | . | . | 0
CCN1CCN(c2ncc3c(n2)CC(c2cc(OC)c(OC)c(OC)c2)CC3=O)CC1 (stereo unspecified) | 0.24 | 32* | i | 141* | 100*
Cc1[nH]c2ccccc2c1/C=N/Nc1nc(Nc2ccccc2)nc(N2CCOCC2)n1 | -0.61 | 9 | i | . | 100*
CC(C#N)(Nc1ccc(Cl)cc1)c1cccnc1 (stereo unspecified) | -0.021 | 2 | i | 0 | 70*
O=C(CCN1C(=O)C2C3CCC(C3)C2C1=O)Nc1ccc(Br)cc1 (stereo unspecified) | -0.34 | 2 | i | . | 60*
CC1CCCC(N2CCN(C(=O)c3cccc(F)c3)CC2)C1 (stereo unspecified) | 0.21 | 3 | i | -15 | 81*
CC(=O)Nc1ccc(OCC(O)Cn2ccnc2)cc1 (stereo unspecified) | -0.3 | 4 | i | 0 | -5
CCOC(=O)N1CCN(CC(O)COc2ccc(C)cc2C(C)(C)C)CC1 (stereo unspecified) | -0.56 | 3 | i | . | 98*
O=C(CN1C(=O)c2ccccc2C1=O)NCC1CCCO1 (stereo unspecified) | 0.33 | 3 | i | -1 | -2
CCc1ccc(C2C(C#N)=C(N)C(C#N)(C#N)C3=CCC(C(C)(C)C)CC32)cc1 (stereo unspecified) | -2 | 1 | i | -3 | 96*
CCNS(=O)(=O)c1ccc(NC(=O)c2cc(C(F)(F)F)nn2C)cc1 | -0.29 | 4 | i | -1 | 15
CCCOc1ccc(Cc2c(Cl)nc(SC)nc2OC)cc1 | -0.84 | 3 | i | -2 | -3
Cc1ccc(C(=O)C2=C(O)C(=O)N(CCN3CCOCC3)C2c2ccccn2)o1 (stereo unspecified) | -0.58 | 2 | i | -4 | 0
CCCn1c(SCc2nc(-c3cccs3)no2)nnc1-c1ccncc1 | -0.17 | 4 | i | -1 | -5
O=C1c2[nH]nc(-c3ccccc3O)c2C(c2ccccc2)N1Cc1ccco1 (stereo unspecified) | 0.066 | 9 | i | -2 | 78*
Cc1cc(OCC(=O)N(C(C)C)C(C)C)ccc1Cl | -0.53 | 2 | i | 2 | 0
Cc1cc(C)cc(Nc2ncnc3nc[nH]c23)c1 | -0.21 | . | i | 2 | .
O=C(Cn1c(=O)oc2cc(S(=O)(=O)N3CCCC3)ccc21)NC1CCCc2ccccc21 (stereo unspecified) | -0.48 | 4 | . | -2 | 100*
N#CCn1c(CCl)nc2ccccc2c1=O | -2.8 | 3 | i | -1 | 84*
CC1(C)CC(=O)C(CCC(=O)c2ccccc2)C(C)(C)N1 (stereo unspecified) | 0.18 | 1 | i | 0 | 90*
O=C1OCC/C1=C\c1ccc2c(c1)OCO2 | 0.64 | . | i | 7 | .
C=CCNS(=O)(=O)c1cccc(C(C)=O)c1 | -0.59 | 2 | i | 0 | 54*
Cc1csc(NC(=O)COCC(=O)O)c1-c1nc2ccccc2s1 | 0.92 | . | i | -2 | .
CCN1CCC(CNCc2cn(-c3ccc(OC)cc3)nc2-c2ccccc2Cl)C1 (stereo unspecified) | -0.36 | 2 | i | 0 | 101*
COC(=O)c1ccc(NC(=O)CN(c2ccc3c(c2)OCO3)S(C)(=O)=O)cc1 | 0.12 | 2 | i | -1 | 64*
CN(Cc1ccccc1)C(=O)Cn1c(=O)oc2cc(S(=O)(=O)N3CCCC3)ccc21 | -0.33 | 3 | i | -6 | 100*

Bioassay records from PubChem.
